Measurements of several laboratories.
Lines come from different studies, so protocols differ.
Target: Tyrosine-protein kinase ITK/TSK (ITK, Homo sapiens, UniProt Q08881)
One construct used (Q08881 1-620): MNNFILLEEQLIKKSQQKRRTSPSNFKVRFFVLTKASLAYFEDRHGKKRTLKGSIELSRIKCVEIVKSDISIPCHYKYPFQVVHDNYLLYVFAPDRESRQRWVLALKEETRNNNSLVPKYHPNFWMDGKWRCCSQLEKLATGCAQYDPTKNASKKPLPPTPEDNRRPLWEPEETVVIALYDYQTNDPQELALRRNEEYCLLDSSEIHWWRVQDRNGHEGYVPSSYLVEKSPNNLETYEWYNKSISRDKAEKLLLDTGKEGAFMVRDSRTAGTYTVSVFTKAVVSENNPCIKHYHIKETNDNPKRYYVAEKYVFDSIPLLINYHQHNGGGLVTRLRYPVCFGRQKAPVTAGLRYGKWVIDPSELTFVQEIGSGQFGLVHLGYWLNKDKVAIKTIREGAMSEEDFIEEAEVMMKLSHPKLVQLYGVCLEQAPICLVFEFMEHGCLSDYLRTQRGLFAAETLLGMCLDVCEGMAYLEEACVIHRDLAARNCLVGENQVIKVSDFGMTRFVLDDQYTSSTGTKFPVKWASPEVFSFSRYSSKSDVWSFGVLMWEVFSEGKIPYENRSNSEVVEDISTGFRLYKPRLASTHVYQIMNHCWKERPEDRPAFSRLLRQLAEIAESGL

SMILES	effect on	mode	technique	tested at	endpoint	result
CC(C)(C)c1nc2c(s1)c1nc(N)ncc1c1ccc(NS(=O)(=O)c3c(F)cccc3F)c(F)c12	enzyme activity	inhibitor	radiometric	1 µM	remaining activity	94%
COc1cc2c(Nc3ccc(Br)cc3F)ncnc2cc1OCC1CCN(C)CC1	cell-free assay	–	–	0.5 µM	remaining signal	101%
O=C(Nc1cnn(-c2csc(C(=O)NC3COC3)c2)c1)Nc1ccccc1Cl	enzyme activity	inhibitor	–	5 µM	remaining activity	107%
Cc1ccc(NC(=O)c2ccc(C)c(C(F)(F)F)c2)cc1C#Cc1nn(C2CCC(O)CC2)c2ncnc(N)c12 (stereo not shown)	cell-free assay	–	–	10 µM	remaining signal	102%
Cc1sc(C(=O)NC2COC2)cc1-n1cc(NC(=O)Nc2c(F)cccc2Cl)cn1	enzyme activity	inhibitor	–	10 µM	remaining activity	94.4%
CCC(=O)N[C@H]1CC[C@@H](C(=O)N(C)c2ccc(-c3nc4ccccc4o3)cc2)C1	cell-free assay	–	competition with immobilised ligand	1 µM	remaining binding	100%
COc1cc2c(N3CCN(C(=O)Nc4ccc(OC(C)C)cc4)CC3)ncnc2cc1OCCCN1CCCCC1	cell-free assay	–	–	0.5 µM	remaining signal	99%
O=C(Nc1cccnn1)N1CCC(=Cc2cccc(Oc3ccc(C(F)(F)F)cn3)c2)CC1	cell-free assay	–	competition with immobilised ligand	1 µM	remaining binding	100%
COc1cc2nccc(Oc3ccc(NC(=S)NC(=O)c4ccccc4C)cc3)c2cc1OC	enzyme activity	inhibitor	–	0.5 µM	remaining activity	80.6%
CN1CC(Oc2cnc(C#N)cc2-c2ccn3nc(NC(=O)C4CC4)cc3c2)C1	enzyme activity	inhibitor	–	1 µM	inhibition	3%
CNC(=O)c1cc(Oc2ccc(NC(=O)Nc3ccc(Cl)c(C(F)(F)F)c3)cc2)ccn1	enzyme activity	inhibitor	–	0.3 µM	inhibition	-10%
Cc1cc(NC(=O)c2cccc3cc(-c4cccc5[nH]nc(N)c45)ccc23)ccc1F	enzyme activity	inhibitor	–	0.1 µM	activity vs control	104%
COc1cc2ncnc(Nc3ccc(Oc4ccccc4)c(C)c3C)c2cc1OC	enzyme activity	inhibitor	–	1 µM	inhibition	7%
CCCOc1ccc([C@H]2[C@H](C(=O)O)[C@@H](c3ccc4c(c3)OCO4)CN2CC(=O)Nc2c(CC)cccc2CC)cc1	cell-free assay	–	competition with immobilised ligand	1 µM	remaining binding	96%
COc1cc(C)c(Sc2cnc(NC(=O)c3ccc(N4CCN(CCCCCCCNC(=O)COc5cccc6c5C(=O)N(C5CCC(=O)NC5=O)C6=O)CC4)cc3)s2)cc1C(=O)N1CCN(C(C)=O)CC1 (stereo not shown)	binding	–	–	1 µM	inhibition	> 90%
CCCS(=O)(=O)Nc1ccc(F)c(C(=O)c2c[nH]c3ncc(-c4ccc(Cl)cc4)cc23)c1F	enzyme activity	inhibitor	–	1 µM	inhibition	< 10%
CO[C@H]1CC[C@H](CNc2ccc(S(=O)(=O)NC(=O)c3ccc(N4CCN(CC5=C(c6ccc(Cl)cc6)CC(C)(C)CC5)CC4)cc3Oc3cnc4[nH]ccc4c3)cc2[N+](=O)[O-])CC1	cell-free assay	–	competition with immobilised ligand	1 µM	remaining binding	87%
N#CCCc1ccc2c(c1)-c1[nH]c3ccc([N+](=O)[O-])cc3c1CC(=O)N2	cell-free assay	–	–	0.5 µM	remaining signal	99.9%
COc1cccc(CNC(=O)c2nc3scc(COCc4ccc(C(=O)O)cc4)c3c(=O)[nH]2)c1	cell-free assay	–	competition with immobilised ligand	1 µM	remaining binding	86.8%
Cc1cnc(NC2CCOCC2)nc1-n1cnc(C(=O)NC(CN)c2cc(F)cc(Cl)c2)c1 (stereo not shown)	enzyme activity	inhibitor	radiometric	1 µM	remaining activity	92%
CC/C(=N\NC(=O)NCc1cccc(O)c1)c1ccc(O)c(C)c1O	enzyme activity	inhibitor	–	0.1 µM	inhibition	3.3%
O=C1Nc2ccc(Cl)cc2C1=Cc1cc(Cl)c(O)c(Cl)c1	cell-free assay	–	–	0.5 µM	remaining signal	91.8%
CS(=O)(=O)N1CCCC(NC(=O)[C@H](CCC2CCCCC2)NC(=O)c2ccc(CNc3ncnc4c3nnn4-c3ccccc3)cc2)C1 (stereo partly shown)	cell-free assay	–	competition with immobilised ligand	0.1 µM	remaining binding	100%
O=C1NC(=O)c2cc(Nc3ccc(F)cc3)c(Nc3ccc(F)cc3)cc21	cell-free assay	–	–	0.5 µM	remaining signal	87.3%
O=C(NC[C@@H]1[C@H]2CN(C(=O)OCc3cc(C(F)(F)F)cc(C(F)(F)F)c3)C[C@@H]12)c1ccc2[nH]nnc2c1	cell-free assay	–	competition with immobilised ligand	1 µM	remaining binding	100%
CN(C)C1CCN(CC#Cc2nn(C3CCCC3)c3nc(NCc4ccccc4)ncc23)C1 (stereo not shown)	enzyme activity	inhibitor	FRET	10 µM	inhibition	15%
CCN(CC)CCNC(=O)c1c(C)[nH]c(/C=C2\C(=O)Nc3ccc(F)cc32)c1C	enzyme activity	inhibitor	–	0.3 µM	inhibition	48%
CNCc1ccccc1-c1csc([C@H](C)Nc2nc(C)nc3cc(OC)c(OC)cc23)c1	cell-free assay	–	competition with immobilised ligand	1 µM	remaining binding	100%
